HIV Env fusion – HIV envelope-mediated fusion inhibition. 360,000 compounds, 1.1% hits. HeLa-JRFL Env/CEM21 cell fusion, luciferase. inhibition, % at 12.3 µM. AID 651610;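 active = mean replicate inhibition score of at least 50 and every replicate individually at or above 50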
PGC1a acetyl inh – modulators of PGC1a acetylation | U2OS PGC1a acetylation, AlphaScreen anti-acetyl-lysine; with virally co-expressed GCN5 acetyltransferase | inhibition, % at 15.6 µM | 350,000 compounds, 0.17% hits | AID 651687;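 active = every replicate shows inhibition of at least 40%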
FGF22 binding – shifts melting point of recombinant human FGF22. Q9HCT0. recombinant FGF22 thermal shift, SYPRO orange fluorescence; percent of sucrose octasulfate shift, DMSO zero. activity (Tm shift, normalised), % at 9.99 µM. 340,000 compounds, 1.5% hits;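 active = mean Tm shift, scaled 0 neutral to 100 positive control, at about 1.3% or above, every replicate too, limit read from the data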
Target sequence (Q9HCT0 whole entry, looked up): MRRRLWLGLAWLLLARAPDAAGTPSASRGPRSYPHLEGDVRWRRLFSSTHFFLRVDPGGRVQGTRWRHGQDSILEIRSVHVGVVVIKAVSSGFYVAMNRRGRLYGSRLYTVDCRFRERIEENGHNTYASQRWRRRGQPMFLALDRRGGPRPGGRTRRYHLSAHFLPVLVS
PAX8 inh HTS – inhibitors of PAX8 transcriptional activity in RMG-I cells; RMG-I TPO-luciferase reporter, SteadyGlo, 24 h; 360,000 compounds, 1.2% hits; inhibition, % at 12.6 µM; AID 652154;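 active = mean replicate inhibition at least 60% with every replicate also reaching 60%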;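 note: luciferase light reporting Pax8 driven TPO promoter activity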
EWS-Fli block – EWS/Fli transcriptional activity inhibition. A673 NR0B1-luciferase reporter, viability-normalised. inhibition, % at 12.6 µM. 350,000 compounds, 0.67% hits. AID 651661;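 active = mean inhibition of at least 50% after viability correction, with every replicate also passing that limit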;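 note: firefly luciferase signal divided by Alamar Blue viability fluorescence both relative to DMSO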
FN deposition inh – fibronectin deposition inhibition | AID 743247 | AH1F fibroblasts, Alexa488-fibronectin deposition fluorescence, overnight | inhibition, % at 12.6 µM | 350,000 compounds, 0.086% hits;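 active = mean inhibition across replicates of 30% or more, regardless of how many single replicates reach that level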
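Assay system: AH1F fibroblasts / Quantity: 10000 cells per well / Medium: DMEM plus 2% serum, read in PBS / Reagent: labelled fibronectin 24 nM / Dosing: single dose, pinned / Times: 1 h cell attachment, overnight exposure to compound and label / Signal: fluorescence, ex 485 nm, em 525 nm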
Numbers stand for hits; n = inactive; u = inconclusive; x = no result shown; [ ] = remark or other dose. Hits are enriched below; roughly 3.1% of the tested compounds scored in any of these assays.

SMILES	HIV Env fusion	PGC1a acetyl inh	FGF22 binding	PAX8 inh HTS	EWS-Fli block	FN deposition inh
CCNC(=O)Nc1ccc2c(c1)C(=O)N(C)[C@H]1CC[C@H](CC(=O)Nc3ccccc3F)O[C@@H]1CO2	n	n	n	n	n	n
C[C@@H]1CCCCO[C@H](CN(C)Cc2ccc(Cl)c(Cl)c2)[C@@H](C)CN([C@H](C)CO)C(=O)c2cc(NC(=O)Nc3ccc(F)cc3)ccc2O1	n	n	n	n	n	x
CN(Cc1ccc(OC(F)F)cc1)C(=O)c1ccccc1Sc1ccccc1C#N	56	x	n	n	n	x
O=C(C[C@H]1CC[C@H](NC(=O)CN2CCOCC2)[C@H](CO)O1)NCCc1ccncc1	n	n	n	n	n	n
CCC/C(=C1/c2ccccc2C(=O)N1c1ccccc1)c1ccc2c(c1)OCCO2	n	n	n	n	62.0	n
C[C@H](CO)N1C[C@H](C)[C@H](CN(C)Cc2cccnc2)Oc2cc(/C=C/c3ccccc3)ccc2S1(=O)=O	n	n	n	n	n	x
Cc1ccccc1OCC(=O)NNC=O	n	n	43.0	n	n	n
CC(C)(C)c1ccc(C(=O)NCCN2CCOCC2)cc1	n	65	n	n	n	n
COc1cc(OC)nc(-n2ncc(Br)c(Br)c2=O)n1	n	x	n	108	n	n
C[C@H]1CN([C@@H](C)CO)S(=O)(=O)c2ccc(C3=CCCCC3)cc2O[C@H]1CN(C)Cc1ccccn1	n	n	n	n	n	n
O=C1c2[nH]nc(-c3ccccc3)c2C(c2ccccc2)N1c1ccccc1 (centres undefined)	n	x	43	n	n	n
COc1ccc(Nc2cc(C)nc(NCc3ccccc3)n2)cc1	71	n	n	n	n	n
CC1(C)c2ssc(=S)c2-c2ccccc2N1C(=O)c1ccco1	n	n	x	x	x	n
O=C(c1ccc(F)cc1)N1CC(=O)N2[C@H](CO)[C@@H](c3ccc(/C=C/c4ccccc4)cc3)[C@@H]2C1	x	n	x	69	n	x
CCOC(=O)c1c(CSc2ccsc2)n(C)c2cc(Br)c(O)c(CN(C)C)c12	87	n	n	n	n	n
O=C(NC1CCCCCC1)C1c2ccccc2C(=O)N1Cc1ccco1 (centres undefined)	n	n	x	x	x	n
COc1ccc(Cn2nnnc2C(c2cc3cc(C)ccc3[nH]c2=O)N2CCOCC2)cc1 (centres undefined)	66.9	x	x	x	x	x
C[C@@H]1CN([C@@H](C)CO)C(=O)Cc2cc(NS(=O)(=O)c3ccc(Cl)cc3)ccc2O[C@@H]1CN(C)C(=O)Nc1ccc(F)cc1	n	n	n	n	n	n
Cc1ccc(S(=O)(=O)Nc2ccc3c(c2)C(=O)N([C@H](C)CO)C[C@@H](C)[C@@H](CN(C)S(=O)(=O)c2ccc(Cl)cc2)OCCCC[C@@H](C)O3)cc1	n	n	25.0	n	n	n
C[C@@H]1CCCCO[C@@H](CN(C)S(=O)(=O)c2ccc(F)cc2)[C@H](C)CN([C@@H](C)CO)C(=O)c2cc(NC(=O)Nc3ccc(C(F)(F)F)cc3)ccc2O1	u	n	x	n	n	n
CC(=O)Nc1ccc(/C=N/Nc2nc3ccccc3s2)cc1	n	n	n	n	n	n
C/C=C/c1ccc([C@H]2[C@@H](CO)N(C(=O)COC)[C@@H]2CNC(=O)C2CCC2)cc1	x	n	x	x	x	x
O=C(Nc1ccc(Cl)c(Cl)c1)N[C@H]1CC[C@H](CCn2cc(C3CCCCC3)nn2)O[C@@H]1CO	63[16.7 µM]	n	n	n	n	n
CCC(=O)N1CC2(C1)[C@H](c1ccc(-c3ccccc3C)cc1)[C@H](CO)N2C(C)=O	x	n	n	x	n	n
CCOC(=O)Cn1c(S(=O)(=O)Cc2ccc(Cl)cc2)nc(-c2ccccc2)c1-c1ccccc1	114	n	x	x	x	n

Bioassay records deposited in PubChem by Broad Institute.
